Assay outcomes (PubChem)
Most compounds without a hit are left out; they make up all but 2.1% or so of the library.
RanGTP-Impb inh: inhibitors of RanGTP-importin-beta interaction, primary screen, biochemical, FRET, CFP-Ran, YFP-importin-beta, homogeneous; cell-free CFP-Ran/YFP-importin-beta FRET ratio; inhibition, % (test concentration not listed); hit rate 1.1% among 300,000;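 active = more than half of the replicate wells show a fall in the fluorescence ratio signal beyond about 16%, limit read from the data, passing the limit was not always enough; inconclusive = exactly half of the replicate wells pass the set limit; inactive = fewer than half of replicates pass the limit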;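 also: 0% = DMSO wells and 100% = Ran loaded with GDP instead of GTP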
Runt-CBFb FRET: Runt domain-CBFb interaction inhibition; Q01196+Q13951; Cerulean-Runt/Venus-CBFb FRET ratio 530/480, 1 h; inhibition, % at 20 µM; hit rate 0.46% among 220,000;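 active = inhibition over about 50% at 20 µM in the single-dose screen, limit read from the data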;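 also: 0% = DMSO wells and 100% = excess unlabeled CBFb competitor control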
Target sequence (Q01196 whole entry, looked up, the tested form may be a part): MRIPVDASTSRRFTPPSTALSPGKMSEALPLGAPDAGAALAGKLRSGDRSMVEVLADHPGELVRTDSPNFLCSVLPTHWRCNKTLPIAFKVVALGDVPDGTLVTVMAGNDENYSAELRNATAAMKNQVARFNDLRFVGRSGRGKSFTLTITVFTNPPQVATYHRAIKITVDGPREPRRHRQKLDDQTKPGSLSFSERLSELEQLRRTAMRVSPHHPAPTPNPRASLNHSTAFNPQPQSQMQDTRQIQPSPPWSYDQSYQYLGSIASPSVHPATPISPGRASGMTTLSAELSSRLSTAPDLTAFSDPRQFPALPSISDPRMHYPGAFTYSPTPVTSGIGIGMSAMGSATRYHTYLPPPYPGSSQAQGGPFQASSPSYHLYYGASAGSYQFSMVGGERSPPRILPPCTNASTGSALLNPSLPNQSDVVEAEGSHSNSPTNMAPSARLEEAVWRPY
Target sequence (Q13951 whole entry, looked up, the tested form may be a part): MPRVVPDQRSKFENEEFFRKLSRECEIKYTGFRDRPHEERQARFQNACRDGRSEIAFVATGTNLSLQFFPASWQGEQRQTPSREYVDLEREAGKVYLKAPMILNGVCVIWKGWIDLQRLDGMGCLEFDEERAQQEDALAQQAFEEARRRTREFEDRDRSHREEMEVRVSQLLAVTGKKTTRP
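Schedule: protein complex preformed 1 h, compound exposure 1 h, room temperature, dark; test system: Cerulean-labeled Runt domain protein; amount: 100 nM per protein; buffer or medium: Tris 50 mM pH 7.5, KCl, K2SO4, 0.01% BSA; read-out: loss of energy transfer signal; detection: FRET fluorescence; controls: 5 µM unlabeled CBFb as full-inhibition high control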
Runt-SMMHC FRET: inhibitors of human RUNX1 Runt domain binding to CBFb-SMMHC. Q01196+Q13951. Cerulean-Runt/Venus-CBFb-SMMHC FRET ratio 530/480, 1 h. inhibition, % at 20 µM. hit rate 0.74% among 220,000. AID 1434;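 active = mean inhibition across duplicate retests at 20 µM reaching about 50%, limit read from the data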;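 also: 0% = DMSO wells and 100% = wells with excess untagged CBFb-SMMHC; inhibitors lower the FRET ratio by blocking Runt binding to CBFb-SMMHC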
pCIP destab: lowers stability of the mouse p/CIP coactivator protein. decrease of EGFP signal, % at 10 µM. hit rate 0.01% among 290,000. F442A p/CIP-EGFP cells, EGFP fluorescence, 16 h. AID 1984;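 active = EGFP signal decrease of at least 30% at 10 µM or well 3 SD below plate mean, unless failing retest; inactive = the rest, including hits failing retest or dose response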
DSG3 Ab inh: human desmoglein-3 autoantibody binding inhibition. binding (percent of control), % at 10 µM. AID 588358. DSG3-coupled beads, scFv-anti-DSG3-GFP binding, flow cytometry; hits give low values. P32926. hit rate 0.48% among 310,000;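 active = binding more than 3 SD below its plate's average and above zero; inconclusive = below that plate limit but binding exactly zero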;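 also: hits lower antibody fragment binding to DSG3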
Hck-Nef inh: inhibitors of human Hck kinase activated by Nef. hit rate 0.68% among 220,000. inhibition, % at 20 µM. Recombinant Hck-YEEI plus Nef, Z-Lyte FRET kinase assay. P08631;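 active = Hck-Nef kinase inhibition above about 50%, limit read from the data; inactive = inhibition below that limit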;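 also: 0% = DMSO with Hck plus Nef and 100% = Hck alone without Nef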
The depositor's hits bear a star; ? = inconclusive; nt = no result given; ! = not active in a repeat.

SMILES	RanGTP-Impb inh	Runt-CBFb FRET	Runt-SMMHC FRET	pCIP destab	DSG3 Ab inh	Hck-Nef inh
CCN(CC)CC(=O)NN(Cc1ccccc1)c1ccccc1	2	2	-1	-9	nt	17
CCn1c(CC(=O)Nc2ccccc2Cl)nnc1SCC(=O)NC1CCCC1	?	nt	nt	0	86*	nt
COc1ccc(C2=C/C(=C\c3ccccc3OC(C)=O)C(=O)O2)cc1	35*	nt	nt	3	107	nt
CCC(/C=C1\Sc2ccc(OC)cc2N1CCO)=C\c1sc2ccc(OC)cc2[n+]1CCO	nt	25	48	-5	-40*	9
Nc1cccc2c1C(=O)N(C(=O)/C=C/c1ccc(F)cc1)C2=O	5	-58	86*	1	98	11
Cc1cc(Nc2ccccc2)n(CCO)n1	-4	-1	-1	4	104	-7
CNC(C)C#Cc1ccc2oc3cccc(OC)c3c(=O)c2c1 (configuration not stated)	-10	nt	nt	2	110	nt
C[C@H]1[C@H](C)CC[C@]2(C(=O)O)CC[C@]3(C)C(=CC[C@@H]4[C@@]5(C)C[C@@H](O)[C@H](O)C(C)(C)[C@@H]5CC[C@]43C)[C@H]12	2	-14	-13	1	85*	1
Cc1ccc(S(=O)(=O)C(C#N)c2nc3ccccc3nc2N2CCN(C)CC2)cc1 (configuration not stated)	64*	57*	79*	-19	105	-3
Cc1c(C)n(CC(O)CN2CCOCC2)c2ccccc12 (configuration not stated)	7	-2	-2	1	98	1
S=C(NCCc1ccccc1)NC1CCC(NC(=S)NCCc2ccccc2)CC1 (configuration not stated)	2	-17	-29	25	71*	19
O=C(NCCc1ccccc1)C(=O)c1c[nH]c2ccccc12	-1	nt	nt	-7	103	nt
CC(C)c1cc(NCCCN2CCOCC2)n2c(nc3ccccc32)c1C#N	?	20	52	-12	96	54*
COc1ccc(C(=O)NC(=S)Nc2ccc(N3CCCC3)cc2)cc1	6	10	1	-5	19*	-18
Nc1cccc2c(=O)c3ccccc3[nH]c12	64*	nt	nt	-1	nt	nt
Cc1n[nH]c(C)c1S(=O)(=O)N1CCC(C(=O)Nc2cccc(F)c2)CC1	6	nt	nt	-4	nt	nt
CCc1nnc(NS(=O)(=O)c2ccc(NC(=O)CCC(=O)OC)cc2)s1	2	nt	nt	-12	114	nt
C[C@@H]1CN([C@@H](C)CO)C(=O)c2cc(NS(C)(=O)=O)ccc2O[C@@H](C)CCCCO[C@H]1CN(C)Cc1ccc2c(c1)OCO2	nt	nt	nt	nt	102	nt
COc1ccc(NC(=O)c2ccc(-c3ccccc3)cc2)cc1S(=O)(=O)N1CCOCC1	-2	-3	-14	-7	88*	1
C/C=C\C=C/C(=O)Nc1cccc(C2=NOC3(C2)C[C@@H](C(N)=O)N(C(=O)/C=C/C=C\C)C3)c1 (some centres not stated)	2	15	0	0	68*	-21
CCOc1ccc(N2CSC(=S)N(c3ccc(OCC)cc3)C2)cc1	3	14	-1	-27	76*	8
O=C(COc1cc2oc(=O)c3c(c2cc1Cl)CCC3)NCC(O)c1ccccc1 (configuration not stated)	1	nt	nt	-19	98	nt
CCCc1cc(=O)n2nc(N3CCC(C(=O)NCc4ccc(C)o4)CC3)sc2n1	?	nt	nt	-2	93	nt
O=C(Cc1ccc(S(=O)(=O)N2CCOCC2)s1)Nc1ccccc1N1CCCC1	19*	nt	nt	6	107	nt
C=CCn1c(SCC(=O)N2CCOCC2)nc2c([nH]c3ccccc32)c1=O	1	nt	nt	-2	113	nt
Cc1ccc(S(=O)(=O)Oc2ccc(C3C4=C(CCCC4=O)N(CCC(=O)O)C4=C3C(=O)CCC4)cc2Cl)cc1	129*	5	nt	-5	97	32
CCN(c1ccccc1)S(=O)(=O)c1nnc(NC(=O)c2ccccc2OC)s1	19*	nt	nt	-5	102	nt
COc1cccc2cc(C(=O)NCC3CCCO3)c(=O)oc12 (configuration not stated)	-3	0	-2	-4	99	5
CCn1c(N2CCN(S(=O)(=O)c3ccccc3)CC2)nc2ccccc21	?	nt	nt	-2	100	nt
CCN(CC)c1ccc2c(Cl)cc(=O)oc2c1	74*	40	-20	-8	nt	66*
